Test results published in ChEMBL document CHEMBL4513216, “Probing the Open Global Health Chemical Diversity Library for Multistage-Active Starting Points for Next-Generation Antimalarials” (ACS Infect Dis, 2020).

experiment: Toxicity liver stage against HepG2, at 10uM; type: cell-based; set-up: test concentration 10 uM, cell line HepG2-A16-CD81EGFP; settings: human, HepG2-A16-CD81EGFP cells; read-out: INHIBITION
How it was run: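 Uninfected HepG2-A16-CD81EGFP cells, 3 × 10^3 per well, 1536-well, plated on prespotted compound at 10 μM final, parasite-free screening media added to match infected plates; puromycin 10 μM positive, DMSO 0.5% negative; run in parallel with 48 h PbLuc assay at 37 °C, 5% CO2; viability by CellTiter-Glo luminescence, normalized to controls.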

SMILES | cytotoxicity at 10 µM [%]
COCC(=O)N1CCC(c2nc3ccc(-c4ccncc4)cn3n2)CC1 | 10.2
CCN(CC)C(=O)c1nnsc1-c1ccc(C)cc1 | 3.14
CCc1nc(C2CCCN(C(=O)c3cnn(CC)c3)C2)no1 (stereo unspecified) | 4.16
Cc1ccc(C(=O)N2C[C@H]3CCC[C@@]3(COCc3ccncc3)C2)cn1 | 6.64
CCN(C)C(=O)c1ccc(N(C)Cc2cc(-c3ccncc3)no2)nc1 | -2.04
Cc1nc(C(C)(C)NCc2ncc(C3CC3)o2)sc1C | 3.57
CC(CNC(=O)NCc1ccco1)CC1(C)OCCO1 (stereo unspecified) | -7.25
Cc1cc(C(=O)CN2CCN(c3cnccn3)CC2)c(C)n1C(C)C | 7.36
Cn1cc(C(C)(O)CNc2ccc(C(F)(F)F)cn2)cn1 (stereo unspecified) | -44.3
O=C1CO[C@H]2CN(Cc3ccc(C(F)(F)F)cc3)C[C@H]2N1 | -4.63
Cc1nc(-c2cc(C(=O)NC(C)(C(=O)O)C(C)C)co2)cs1 (stereo unspecified) | 1.84
CSc1ccc(CNC(c2ccc(F)cc2)c2nccn2C)cc1 (stereo unspecified) | -10.8
O=C(NCc1ccoc1)NC1CCN(c2ncccn2)CC1 | 6.36
CC(O)CN1CCC(CN(C)CCC(=O)NC2CCCCC2)CC1 (stereo unspecified) | 4.11
Cc1cc(C)c(C(=O)N(CCO)Cc2ccccc2F)c(=O)[nH]1 | -0.626
O=C(NCCc1ccccc1)c1cccc(S(=O)(=O)NC2CCOC2)c1 (stereo unspecified) | 3.52
CCc1nnc2n1CCN(C(=O)C(C)Oc1cccc(C#N)c1)C2 (stereo unspecified) | 0.855
COc1cc(N2CCCC3(CCN(c4cncnc4)C3=O)C2)ncn1 (stereo unspecified) | -103
Cc1nc(CCNC(=O)NCc2cccc(N(C)C)n2)cs1 | 12
Cc1ccc(N2CCc3sc(C(=O)N4CCOCC4)cc32)nn1 | -0.142
CN(C)Cc1cc(C2CCCCN2S(=O)(=O)Cc2ccccc2)nn1C (stereo unspecified) | 0.57

SMILES | cytotoxicity at 10 µM [%]
c1cc(CCN2CCCC2CN2CCCC2)ccn1 (stereo unspecified) | -2.35
Cc1c[nH]nc1C1CCCCN1C(=O)CNS(C)(=O)=O (stereo unspecified) | -9.19
COCCN1C[C@@H]2CN(Cc3cccc(C)n3)C[C@@H]2C1=O | 6.66
CN1CCOC(CNCc2nc(-c3cccnc3)no2)C1 (stereo unspecified) | -5.3
CCOC(=O)[C@H]1[C@@H](O)C(=O)N(C)C12CCN(C(=O)c1ccccc1)CC2 | -6.53
NC(=O)C1CCN(C(=O)c2cccn2Cc2cccs2)CC1 | -4.08
CN1CC2(CCCN(Cc3nnc(-c4cccc(F)c4)o3)C2)OC1=O (stereo unspecified) | -1.66
CCC[C@H]1CN(CCS(C)(=O)=O)C[C@@H]1NC(=O)Cn1cc(C)cn1 | 2.72
CCCN1CCc2nc(N3CCOCC3)nc(NC(C)C)c2C1 | -111
CN(C)C(=O)N1CCN(Cc2ccc3occc3c2)[C@H]2CS(=O)(=O)C[C@H]21 | -4.37
CC(C)(C)c1noc(OCC(=O)NC2CCCC2)n1 | 2.68
CCN(Cc1nc(COC)no1)Cc1cccnc1NC | -43.7
CCCc1n[nH]c(C2CN(C(=O)CCCn3ccnc3)CCO2)n1 (stereo unspecified) | -5.39
Cc1ccc(-c2noc(C(C)NS(C)(=O)=O)n2)cc1 (stereo unspecified) | -9.24
NC(=O)C1CCN(C(=O)NC2CCc3cc(F)ccc32)CC1 (stereo unspecified) | 2.52
CCCS(=O)(=O)N1C[C@H]2CC[C@@H](C1)N(Cc1cscn1)C2=O | 12.8
CN(C(=O)Cc1ccc2c(c1)OCCO2)C1CCCCC1 | 2.89
Cc1cnc2c(c1NCc1ccccn1)c(=O)n(C)c(=O)n2C | -4.32
O=C(CC1CC1)N1CCC2(CC1)CN(c1ccsc1)C(=O)CO2 | -73.1
CC(C)OCc1nn(CC2CC2)c2c1CN(Cc1ccco1)CC2 | -15.4
COc1ccc(C(=O)Nc2n[nH]c(C3CCCO3)n2)cc1 (stereo unspecified) | -2.46

SMILES | cytotoxicity at 10 µM [%]
COc1ccc(S(=O)(=O)N2C[C@H](OC)[C@]3(CCCO3)C2)cc1 | 1.64
CCOC(=O)N1CCCC2(CCN(Cc3ccccc3C#N)C2)C1 (stereo unspecified) | 3.37
Cc1cc(CN2CCN(C(=O)NCc3cccs3)CC2)on1 | -1.68
Cn1ncc2c1C(COCC1CC1)CN(Cc1ccsc1)C2 (stereo unspecified) | -1.11
COc1cc(N2CCc3ncnc(-c4cnn(C)c4)c3CC2)ncn1 | 8.46
CCn1cc2c(n1)CN(S(=O)(=O)c1cccnc1)CC2COC (stereo unspecified) | 5.74
CCCc1n[nH]c(C2CN(C(=O)c3ccc[nH]3)CCO2)n1 (stereo unspecified) | -9.29
Cc1ccc(-n2ccnc2)c(C(=O)NCCOCC2CCCO2)c1 (stereo unspecified) | -139
O=C(NCc1cccc(-n2cncn2)c1)NCC(C1CC1)C1CC1 | 6.03
COc1ccc(CN2CCCC(Cn3nc(C)nc3C)C2)cc1F (stereo unspecified) | -0.409
CCNc1ncc(C(=O)NCCc2ccc(C)c(C)c2)cn1 | -5.1
COCCN1CCC2(CC1)CC(N1CCOCC1)c1ccc(C)cc12 (stereo unspecified) | -106
COc1ccc(C(=O)N2CCC(Oc3ccccc3)(C(=O)O)CC2)o1 | 11.6
COC(=O)C1CCN(C(=O)c2ccc(N(C)S(C)(=O)=O)c(C)c2)CC1 | -1.18
O=C1CCC2(CCCN(Cc3ccccc3F)C2)N1CC1CC1 (stereo unspecified) | 6.06
COc1ccc(CN2C[C@H]3CC[C@@H](C2)N(S(C)(=O)=O)C3)cc1 | -5.75
Cc1sc2nc(CCN)nc(N(CCN(C)C)CC3CCCO3)c2c1C (stereo unspecified) | -9.54
COc1cccc(NC(=O)C(C)Cn2cc(Cl)cn2)c1 (stereo unspecified) | -1.47
Cc1ccc(CN(Cc2ccncc2)C2CC(C)(C)NC(C)(C)C2)o1 | -12.3
OCCOc1ccc(NCc2cccnc2)cn1 | 1.04
O=c1oc(-c2ccc(F)cc2)nn1CN1CCSCC1 | 0.449

SMILES | cytotoxicity at 10 µM [%]
CC(NC(=O)NC1CCN(Cc2ccccc2)CC1)c1nncn1C (stereo unspecified) | -12.5
O=C(N1CCOCC1)N1CCc2ncnc(NC3CCC3)c2CC1 | -1.92
CC(C)(C)n1ncc2c1NC(=O)CC2c1ccsc1 (stereo unspecified) | 20.4
Cc1cc(C(=O)N2CCCC2)ccc1NS(C)(=O)=O | 0.535
CCCNc1cc(-c2c[nH]nc2C2CCN(C(=O)C3CCC3)C2)ccn1 (stereo unspecified) | 82
CCN(CC)CCN(C)Cc1cn(C)nc1-c1ccc2c(c1)OCCO2 | 2.95
CCNc1ccnc(NC2CCN(S(C)(=O)=O)CC2)n1 | -5.16
COc1ccc(C(C)N2CCC(NS(C)(=O)=O)CC2)cc1Cl (stereo unspecified) | -41.2
CNc1nc(C(=O)N2CCCn3nc(C(=O)N4CCCC4)cc3C2)cs1 | 4.57
O=C1CNc2ncnc(N3CCN(c4ccccc4F)CC3)c2N1 | 7.69
CNC(=O)[C@@H]1C[C@@H](NC(=O)CSc2ccccc2)CN1C1CCOCC1 | 2.14
Cn1ncc2c(N3CCS(=O)(=O)CC3)nc(C3CCCC3)nc21 | -1.31
O=C([C@H]1C[C@H]2OCC[C@H]2N(CCc2ccccc2)C1)N1CCCCO1 | 0.307
CCN(CC)S(=O)(=O)CC(=O)N1CCc2ccc(F)cc21 | -4.73
CC1CN(C(=O)c2cccc(OCc3cscn3)c2)CCO1 (stereo unspecified) | -9.86
CCNC(=O)N(Cc1cccc(OC)c1)C1CCC(O)CC1 (stereo unspecified) | -4.83
Cc1cc(CNC(=O)Nc2cccc(COCCOC(C)C)c2)no1 | 11
CCn1c(C2CCCN(Cc3ccc(F)cc3Cl)C2)nn(C)c1=O (stereo unspecified) | -2.75
